Assay results from ChEMBL document CHEMBL1795310, “Novel agmatine and agmatine-like peptidomimetic inhibitors of the West Nile virus NS2B/NS3 serine protease” (Eur J Med Chem, 2011).
The source made the active and inactive calls. The calls are words filed in the database; no cut-off is given here.

Columns and labels:
[1] = Inhibition of West Nile virus NS2B-NS3 serine protease preincubated for 1 hr before addition of Pyr-RTKR-AMC fluorogenic substrate by measuring fluorescence every 45 seconds for 1 hr by fluorescence assay
In short: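 WNV NS2B/NS3 protease (20 nM) preincubated with varying inhibitor concentrations 1 h at 25 °C in pH 8.0 buffer (10 mM Tris–HCl, 1 mM CHAPS, 20% v/v glycerol). Pyr-RTKR-AMC added to 20 μM final. Fluorescence (ex 355/em 460 nm) read at 37 °C every 45 s for 1 h. Duplicates. IC50 from sigmoidal fit of initial velocity vs log[inhibitor]. Nona-D-Arg-NH2 as positive control.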

[2] = target: Prothrombin (Homo sapiens) (UniProt P00734); assay: Inhibition of thrombin assessed as fluorescence intensity at 100 uM pretreated for 1 hr before substrate addition measured every 45 seconds for 1 hr
In short: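 Assay run with a commercial AFC thrombin kit. Thrombin (40 nM) incubated with inhibitor 1 h at 25 °C in kit reaction buffer, then AFC substrate added. Fluorescence (ex 380/em 500 nm) read at 25 °C. NAPAP served as positive control.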

[3] = Competitive inhibition of West Nile virus NS2B-NS3 serine protease assessed as rate of Pyr-RTKR-AMC hydrolysis every 45 seconds for 1 hr by Lineweaver-Burk plot analysis
In short: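 Inhibitor at 0, 5, 10, 20, 40 and 70 μM preincubated with protease (20 nM) 1 h at 25 °C, pH 8.0 (10 mM Tris–HCl, 1 mM CHAPS, 20% v/v glycerol). Pyr-RTKR-AMC then added at 10–500 μM (seven levels). Hydrolysis followed at 37 °C, ex 355/em 460 nm. Ki from non-linear regression with a competitive inhibition model, alongside a 1/V vs 1/S plot.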

Row | IC50 [1] [µM] | Activity [2] | Structure (SMILES) | Ki [3] [µM]
1 | 61.2 | – | N=C(N)NC/C=C/CNC(=O)[C@H](CCCCN)NC(=O)[C@H](CCCCN)NC(=O)Cc1ccc(-c2ccccc2)cc1 | –
2 | > 100 | – | N=C(N)NCCCNC(=O)[C@H](CCCCN)NC(=O)[C@H](CCCCN)NC(=O)Cc1ccc(-c2ccccc2)cc1 | –
3 | > 100 | – | N=C(N)NC1CCC(NC(=O)[C@H](CCCCN)NC(=O)[C@H](CCCCN)NC(=O)Cc2ccc(-c3ccccc3)cc2)CC1 (stereo partly drawn) | –
4 | > 100 | – | N=C(N)NCCCCCNC(=O)[C@H](CCCCN)NC(=O)[C@H](CCCCN)NC(=O)Cc1ccc(-c2ccccc2)cc1 | –
5 | 18.2 | inactive | CC(=O)N[C@@H](CCCCN)C(=O)N[C@@H](CCCCN)C(=O)NCCCCNC(=N)N | –
6 | > 100 | – | N=C(N)NCCNC(=O)[C@H](CCCCN)NC(=O)[C@H](CCCCN)NC(=O)Cc1ccc(-c2ccccc2)cc1 | –
7 | 20 | – | N=C(N)NC[C@@H]1CCN(C(=O)[C@H](CCCCN)NC(=O)[C@H](CCCCN)NC(=O)Cc2ccc(-c3ccccc3)cc2)C1 | –
8 | > 100 | – | N=C(N)NC[C@H]1CCN(C(=O)[C@H](CCCCN)NC(=O)[C@H](CCCCN)NC(=O)Cc2ccc(-c3ccccc3)cc2)C1 | –
9 | 4.7 | inactive | N=C(N)NCCCCNC(=O)[C@H](CCCCN)NC(=O)[C@H](CCCCN)NC(=O)Cc1ccc(-c2ccccc2)cc1 | 2.05
10 | > 100 | – | N=C(N)NCC1CCN(C(=O)[C@H](CCCCN)NC(=O)[C@H](CCCCN)NC(=O)Cc2ccc(-c3ccccc3)cc2)CC1 | –
